In brackets after ≈: the same amount, converted by molar mass.
Columns and labels:
Klebsiella pneumoniae = assay: Antibacterial activity against Klebsiella pneumoniae NCIM 5082 after 24 hrs by NCCLS agar well diffusion method; format: functional; settings: NCIM 5082, 24 h
In short: (§1)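 Nutrient agar seeded with 0.1 mL bacterial suspension (10⁵ CFU/mL in 0.85% saline). 6 mm wells filled with 0.1 mL compound. Plates in triplicate, 37 ± 0.5 °C for 24 h. MIC = lowest concentration giving complete growth inhibition.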

Proteus vulgaris = assay: Antibacterial activity against Proteus vulgaris NCIM 2813 after 24 hrs by NCCLS agar well diffusion method; format: functional; settings: NCIM 2813, 24 h; in short: as §1
Aspergillus oryzae = assay: Antifungal activity against Aspergillus oryzae NCIM 643 after 48 hrs by NCCLS agar well diffusion method; format: functional; settings: NCIM 643, 48 h
In short: (§2)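 Spore suspensions in sterile distilled water adjusted to 10⁶ CFU/mL, 0.1 mL spread on potato-dextrose agar. 6 mm wells received 0.1 mL compound in 1% DMSO (final 16–512 µg/mL). Controls: 1% DMSO and ketoconazole (16 µg/mL). Triplicate plates, 48 h at 28 ± 0.2 °C. MIC = lowest concentration completely inhibiting growth.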

Staphylococcus aureus = assay: Antibacterial activity against Staphylococcus aureus NCIM 2079 after 24 hrs by NCCLS agar well diffusion method; format: functional; settings: NCIM 2079, 24 h; in short: as §1
Escherichia coli = assay: Antibacterial activity against Escherichia coli NCIM 2065 after 24 hrs by NCCLS agar well diffusion method; format: functional; settings: NCIM 2065, 24 h; in short: as §1
Bacillus subtilis = assay: Antibacterial activity against Bacillus subtilis NCIM 2063 after 24 hrs by NCCLS agar well diffusion method; format: functional; settings: NCIM 2063, 24 h; in short: as §1
Bacillus pumilus = assay: Antibacterial activity against Bacillus pumilus NCIM 2327 after 24 hrs by NCCLS agar well diffusion method; format: functional; settings: NCIM 2327, 24 h; in short: as §1
Penicillium chrysogenum = assay: Antifungal activity against Penicillium chrysogenum NCIM 738 after 48 hrs by NCCLS agar well diffusion method; format: functional; settings: NCIM 738, 48 h; in short: as §2
Aspergillus niger = assay: Antifungal activity against Aspergillus niger NCIM 548 after 48 hrs by NCCLS agar well diffusion method; format: functional; settings: NCIM 548, 48 h; in short: as §2
Rattus norvegicus [1] = assay: Antihyperglycemic activity in streptozotocin-induced type 2 diabetic Wistar albino rat assessed as reduction in plasma glucose level at 30 mg/kg, po by glucometer; format: functional
In short: (§3)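 Wistar albino rats of either sex, 150–200 g, fasted 16 h. Diabetes induced by nicotinamide 150 mg/kg, then STZ 65 mg/kg in citrate buffer pH 4.5. Glucose confirmed after 48 h. Groups of six. Oral dosing as 0.25% sodium CMC suspension at 10, 30 or 50 mg/kg. Rosiglitazone was the reference. Retro-orbital plasma glucose measured by glucometer before dosing and at 1, 2, 4, 6, 8, 12 and 24 h. Results as mean ± SEM, compared by ANOVA, t-test and Dunnett's test.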

Candida albicans = assay: Antifungal activity against Candida albicans NCIM 3102 after 48 hrs by NCCLS agar well diffusion method; format: functional; settings: NCIM 3102, 48 h; in short: as §2
Pseudomonas aeruginosa = assay: Antibacterial activity against Pseudomonas aeruginosa NCIM 2036 after 24 hrs by NCCLS agar well diffusion method; format: functional; settings: NCIM 2036, 24 h; in short: as §1
Rattus norvegicus [2] = assay: Antihyperglycemic activity in streptozotocin-induced type 2 diabetic Wistar albino rat assessed as reduction in plasma glucose level at 50 mg/kg, po by glucometer; format: functional; in short: as §3
Micrococcus luteus = assay: Antibacterial activity against Micrococcus luteus NCIM 2155 after 24 hrs by NCCLS agar well diffusion method; format: functional; settings: NCIM 2155, 24 h; in short: as §1
[3] = Toxicity in mouse assessed as changes in vital functions; format: organism-based; settings: in vivo
Artemia salina = assay: Cytotoxicity in brine shrimps larvae assessed as mortality after 24 hrs; format: functional; settings: read-out: ED50 (the source's name)
In short: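 Artemia salina nauplii hatched 38 h under constant aeration in sterile brine (sea salt 38 g/L, pH 8.5 with 1 N NaOH). Ten nauplii per vial were exposed to a range of compound concentrations at 37 °C for 24 h under incandescent light, alongside vehicle-treated controls. Survivors were counted, % lethality was taken from mean survivors versus control, and ED50 came from probit analysis.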

Rattus norvegicus [4] = assay: Antihyperglycemic activity in po dosed streptozotocin-induced type 2 diabetic Wistar albino rat assessed as reduction in plasma glucose level by glucometer; format: functional, organism-based; in short: as §3
Rattus norvegicus [5] = assay: Antihyperglycemic activity in streptozotocin-induced type 2 diabetic Wistar albino rat assessed as reduction in plasma glucose level at 10 mg/kg, po by glucometer; format: functional; in short: as §3

Compound	MIC (Klebsiella pneumoniae) [µg/mL]	MIC (Proteus vulgaris) [µg/mL]	MIC (Aspergillus oryzae) [µg/mL]	MIC (Staphylococcus aureus) [µg/mL]	MIC (Escherichia coli) [µg/mL]	MIC (Bacillus subtilis) [µg/mL]	MIC (Bacillus pumilus) [µg/mL]	MIC (Penicillium chrysogenum) [µg/mL]	MIC (Aspergillus niger) [µg/mL]	Activity (Rattus norvegicus [1]) [mg/dL]	MIC (Candida albicans) [µg/mL]	MIC (Pseudomonas aeruginosa) [µg/mL]	Activity (Rattus norvegicus [2]) [mg/dL]	MIC (Micrococcus luteus) [µg/mL]	MTD [3] [mg/kg]	EC50 (Artemia salina) [µg/mL]	Activity (Rattus norvegicus [4])	Activity (Rattus norvegicus [5]) [mg/dL]
O=C1NC(=O)/C(=C/c2ccc(/C=C/C(=O)c3ccccc3)cc2)S1	512 (≈ 1530 µM)	512 (≈ 1530 µM)	512 (≈ 1530 µM)	512 (≈ 1530 µM)	256 (≈ 763 µM)	256 (≈ 763 µM)	256 (≈ 763 µM)	512 (≈ 1530 µM)	512 (≈ 1530 µM)	11.51	512 (≈ 1530 µM)	256 (≈ 763 µM)	15.61	512 (≈ 1530 µM)	2000	44.7 (≈ 133 µM)	Dose-dependent effect	–
O=C1NC(=O)/C(=C/c2ccc(/C=C/C(=O)c3cc(O)ccc3O)cc2)S1	256 (≈ 697 µM)	512 (≈ 1390 µM)	256 (≈ 697 µM)	256 (≈ 697 µM)	256 (≈ 697 µM)	512 (≈ 1390 µM)	256 (≈ 697 µM)	128 (≈ 348 µM)	256 (≈ 697 µM)	38.86	128 (≈ 348 µM)	512 (≈ 1390 µM)	47.73	512 (≈ 1390 µM)	2000	46.7 (≈ 127 µM)	Dose-dependent effect	30.74
Nc1cccc(C(=O)/C=C/c2ccc(/C=C3\SC(=O)NC3=O)cc2)c1	256 (≈ 731 µM)	256 (≈ 731 µM)	128 (≈ 365 µM)	256 (≈ 731 µM)	64 (≈ 183 µM)	256 (≈ 731 µM)	256 (≈ 731 µM)	256 (≈ 731 µM)	64 (≈ 183 µM)	15.36	256 (≈ 731 µM)	128 (≈ 365 µM)	21.66	256 (≈ 731 µM)	2000	33.2 (≈ 94.7 µM)	Dose-dependent effect	12.14
Cc1ccc(O)c(C(=O)/C=C/c2ccc(/C=C3\SC(=O)NC3=O)cc2)c1	128 (≈ 350 µM)	512 (≈ 1400 µM)	64 (≈ 175 µM)	256 (≈ 701 µM)	128 (≈ 350 µM)	128 (≈ 350 µM)	256 (≈ 701 µM)	64 (≈ 175 µM)	128 (≈ 350 µM)	37.03	128 (≈ 350 µM)	256 (≈ 701 µM)	42.13	512 (≈ 1400 µM)	2000	39.4 (≈ 108 µM)	Dose-dependent effect	31.76
O=C1NC(=O)/C(=C/c2ccc(/C=C/C(=O)c3cccc([N+](=O)[O-])c3)cc2)S1	256 (≈ 673 µM)	512 (≈ 1350 µM)	128 (≈ 337 µM)	128 (≈ 337 µM)	128 (≈ 337 µM)	256 (≈ 673 µM)	256 (≈ 673 µM)	256 (≈ 673 µM)	256 (≈ 673 µM)	14.72	512 (≈ 1350 µM)	128 (≈ 337 µM)	16.56	256 (≈ 673 µM)	2000	56.1 (≈ 147 µM)	Dose-dependent effect	11.18
O=C1NC(=O)/C(=C/c2ccc(/C=C/C(=O)c3ccc(F)cc3)cc2)S1	16 (≈ 45.3 µM)	32 (≈ 90.6 µM)	32 (≈ 90.6 µM)	32 (≈ 90.6 µM)	16 (≈ 45.3 µM)	16 (≈ 45.3 µM)	16 (≈ 45.3 µM)	16 (≈ 45.3 µM)	32 (≈ 90.6 µM)	25.67	32 (≈ 90.6 µM)	16 (≈ 45.3 µM)	33.12	32 (≈ 90.6 µM)	2000	4.32 (≈ 12.2 µM)	Dose-dependent effect	22.74
CC(=O)N1CCN(c2ccc(OCC3COC(Cn4ccnc4)(c4ccc(Cl)cc4Cl)O3)cc2)CC1 (stereo unspecified) [KETOCONAZOLE]	–	–	16 (≈ 30.1 µM)	–	–	–	–	16 (≈ 30.1 µM)	16 (≈ 30.1 µM)	–	16 (≈ 30.1 µM)	–	–	–	–	–	–	–
